Measured values from ChEMBL document CHEMBL1135530, “Selective alpha4beta7 integrin antagonists and their potential as antiinflammatory agents” (J Med Chem, 2002).
pIC50: −log10 of the molar value. Peptide text beside a SMILES is read from it.

Legend:
[1] = Selectivity is the ratio of inhibitory concentrations at alpha4-beta1 integrin to alpha4-beta7 integrin
Integrin alpha-4/beta-7 = target: T1, Integrin alpha-4/beta-7 (Homo sapiens, UniProt P13612+P26010); assay: Ability to block the alpha4-beta7 integrin-MAdCAM-1 binding interaction using a protein ELISA format; assay type: protein-complex assay
T1 sequence (P13612 whole entry): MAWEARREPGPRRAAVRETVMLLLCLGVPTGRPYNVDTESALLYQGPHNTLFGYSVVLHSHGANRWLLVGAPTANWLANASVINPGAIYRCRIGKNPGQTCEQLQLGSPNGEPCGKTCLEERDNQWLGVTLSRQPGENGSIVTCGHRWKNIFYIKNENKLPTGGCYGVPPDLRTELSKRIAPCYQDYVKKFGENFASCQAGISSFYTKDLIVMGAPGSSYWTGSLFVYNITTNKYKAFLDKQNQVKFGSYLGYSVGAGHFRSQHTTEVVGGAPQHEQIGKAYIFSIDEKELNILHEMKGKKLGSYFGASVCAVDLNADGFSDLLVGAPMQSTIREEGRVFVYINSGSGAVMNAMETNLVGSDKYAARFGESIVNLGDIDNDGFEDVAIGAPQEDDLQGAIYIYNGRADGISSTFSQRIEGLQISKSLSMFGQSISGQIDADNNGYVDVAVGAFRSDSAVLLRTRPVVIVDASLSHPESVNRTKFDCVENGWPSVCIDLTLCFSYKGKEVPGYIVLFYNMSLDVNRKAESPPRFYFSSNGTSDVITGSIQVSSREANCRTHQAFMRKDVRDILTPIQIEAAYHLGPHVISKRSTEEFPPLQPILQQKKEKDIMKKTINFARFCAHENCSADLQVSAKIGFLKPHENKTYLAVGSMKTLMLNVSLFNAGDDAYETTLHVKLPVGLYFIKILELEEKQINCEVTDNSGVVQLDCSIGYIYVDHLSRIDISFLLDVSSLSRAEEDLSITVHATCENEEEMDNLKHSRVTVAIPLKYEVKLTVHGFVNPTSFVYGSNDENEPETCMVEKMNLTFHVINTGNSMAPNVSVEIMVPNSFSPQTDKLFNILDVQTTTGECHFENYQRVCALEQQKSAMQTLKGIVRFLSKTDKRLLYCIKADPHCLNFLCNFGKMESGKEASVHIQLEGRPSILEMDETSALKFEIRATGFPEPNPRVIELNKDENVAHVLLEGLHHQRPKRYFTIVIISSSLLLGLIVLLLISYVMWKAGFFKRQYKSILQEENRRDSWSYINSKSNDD
T1 sequence (P26010 whole entry): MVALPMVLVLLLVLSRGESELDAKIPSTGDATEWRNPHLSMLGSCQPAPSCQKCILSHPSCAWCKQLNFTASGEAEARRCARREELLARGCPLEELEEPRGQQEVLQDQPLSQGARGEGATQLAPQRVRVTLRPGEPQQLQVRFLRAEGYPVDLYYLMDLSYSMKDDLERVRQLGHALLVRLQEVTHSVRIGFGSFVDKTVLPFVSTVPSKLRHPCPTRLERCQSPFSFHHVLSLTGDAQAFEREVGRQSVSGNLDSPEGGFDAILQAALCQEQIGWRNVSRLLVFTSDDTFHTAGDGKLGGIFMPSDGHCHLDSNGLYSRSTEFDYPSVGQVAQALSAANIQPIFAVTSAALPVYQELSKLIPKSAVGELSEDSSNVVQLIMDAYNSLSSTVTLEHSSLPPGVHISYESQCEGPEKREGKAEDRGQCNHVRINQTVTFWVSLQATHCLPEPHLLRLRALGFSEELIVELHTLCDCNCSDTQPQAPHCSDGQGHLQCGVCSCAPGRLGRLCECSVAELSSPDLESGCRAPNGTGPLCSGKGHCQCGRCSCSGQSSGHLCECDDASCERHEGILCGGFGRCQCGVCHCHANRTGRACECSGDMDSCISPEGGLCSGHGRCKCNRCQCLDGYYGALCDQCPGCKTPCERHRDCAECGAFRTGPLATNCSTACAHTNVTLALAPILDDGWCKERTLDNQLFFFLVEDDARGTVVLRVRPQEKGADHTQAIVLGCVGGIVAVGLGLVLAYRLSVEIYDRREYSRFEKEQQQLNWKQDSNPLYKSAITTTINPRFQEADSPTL
Outline: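 Plates coated overnight at 4 °C with anti-human α4 antibody 9F10 (2 µg/mL), blocked in Tris pH 7.5 buffer with 1 mM MnCl2, Tween-20 and 0.5% BSA, then loaded with α4β7 purified from transfected JY cells (2 µg/mL). Compounds (1 nM–200 µM final, triplicate) plus MAdCAM-1-Ig-HRP (1 µg/mL), 2 h room temperature. TMB read at 450 nm; IC50 at half-maximal absorbance.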

Integrin alpha-4/beta-1 = Integrin alpha-4/beta-1 (Homo sapiens, UniProt P05556+P13612); assay: Inhibitory concentration affording 50% inhibition of alpha4-beta1 integrin binding to VCAM-1, using ELISA assay.; assay type: protein-complex assay
Integrin alpha-4/beta-1, sequence (P05556 whole entry, one chain of several, the tested form may be a part): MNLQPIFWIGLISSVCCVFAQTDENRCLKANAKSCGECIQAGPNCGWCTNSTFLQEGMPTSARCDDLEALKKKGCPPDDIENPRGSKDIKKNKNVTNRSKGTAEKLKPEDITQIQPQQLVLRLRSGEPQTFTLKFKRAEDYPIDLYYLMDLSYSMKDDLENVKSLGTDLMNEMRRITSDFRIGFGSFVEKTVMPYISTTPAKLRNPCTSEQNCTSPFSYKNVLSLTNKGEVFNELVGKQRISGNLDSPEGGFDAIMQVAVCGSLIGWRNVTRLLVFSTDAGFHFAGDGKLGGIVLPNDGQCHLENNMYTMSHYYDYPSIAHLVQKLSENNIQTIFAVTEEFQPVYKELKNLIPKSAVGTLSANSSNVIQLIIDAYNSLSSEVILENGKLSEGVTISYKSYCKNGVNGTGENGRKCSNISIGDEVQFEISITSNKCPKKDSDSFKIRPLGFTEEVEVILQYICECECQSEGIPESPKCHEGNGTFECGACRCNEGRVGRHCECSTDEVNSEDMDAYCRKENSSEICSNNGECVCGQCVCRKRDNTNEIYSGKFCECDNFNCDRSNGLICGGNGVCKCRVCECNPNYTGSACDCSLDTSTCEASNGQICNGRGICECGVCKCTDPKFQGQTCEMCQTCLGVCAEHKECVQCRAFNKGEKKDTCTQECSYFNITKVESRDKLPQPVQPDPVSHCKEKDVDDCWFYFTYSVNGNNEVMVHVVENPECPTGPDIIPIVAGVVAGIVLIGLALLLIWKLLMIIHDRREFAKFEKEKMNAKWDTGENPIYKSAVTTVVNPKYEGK
Outline: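 α4β1 extracted from Ramos cell membranes (lectin chromatography, gel filtration in 1% octylglucoside), with 1 mM MnCl2 throughout. Wells coated with 4 µg/mL recombinant soluble human VCAM-1 (5 N-terminal Ig domains, from CHO cells) and blocked with 1% BSA. Inhibitor and receptor 2 h at 37 °C in Tris pH 7.4. Bound receptor detected with anti-β1 mAb 2D4.6, then HRP anti-mouse and TMB at 450 nm. IC50 at half-maximal absorbance.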

Ratio [1]	pIC50 (Integrin alpha-4/beta-7)	pIC50 (Integrin alpha-4/beta-1)	Compound
6			CC(C)C[C@H]1NC(=O)[C@H]([C@@H](C)O)NC(=O)[C@@H](CC(=O)O)NC(=O)[C@H](CO)NC(=O)[C@@H](CCCCN)NC(=O)[C@H](N)CSSC[C@H](C(N)=O)NC1=O
> 9			C[C@@H](O)[C@@H]1NC(=O)[C@@H](CC(=O)O)NC(=O)[C@H](CO)NC(=O)[C@@H](CCCN=C(N)N)NC(=O)[C@H](N)CSSC[C@H](C(N)=O)NC(=O)CNC1=O
0.07			CC(C)C[C@H]1NC(=O)[C@H]([C@@H](C)O)NC(=O)[C@@H](CC(=O)O)NC(=O)[C@H](CO)NC(=O)[C@@H](Cc2ccc(O)cc2)NC(=O)[C@H](N)CSSC[C@H](C(N)=O)NC1=O
0.5			CC(C)C[C@H]1NC(=O)[C@H]([C@@H](C)O)NC(=O)[C@@H](CC(N)=O)NC(=O)[C@H](CO)NC(=O)[C@@H](CCCN=C(N)N)NC(=O)[C@H](N)CSSC[C@H](C(N)=O)NC1=O
0.1			CC(C)C[C@H]1NC(=O)[C@H]([C@@H](C)O)NC(=O)[C@@H](CCC(=O)O)NC(=O)[C@H](CO)NC(=O)[C@@H](CCCN=C(N)N)NC(=O)[C@H](N)CSSC[C@H](C(N)=O)NC1=O
3.5			CC(C)C[C@H]1NC(=O)[C@H]([C@@H](C)O)NC(=O)[C@@H](CC(=O)O)NC(=O)[C@H]([C@@H](C)O)NC(=O)[C@@H](CCCN=C(N)N)NC(=O)[C@H](N)CSSC[C@H](C(N)=O)NC1=O
0.9			C[C@@H](O)[C@@H]1NC(=O)[C@@H](CC(=O)O)NC(=O)[C@H](CO)NC(=O)[C@@H](CCCN=C(N)N)NC(=O)[C@H](N)CSSC[C@H](C(N)=O)NC(=O)[C@H]2CCCN2C1=O
13.1			CC(C)[C@H]1NC(=O)[C@H]([C@@H](C)O)NC(=O)[C@@H](CC(=O)O)NC(=O)[C@H](CO)NC(=O)[C@@H](CCCN=C(N)N)NC(=O)[C@H](N)CSSC[C@H](C(N)=O)NC1=O
0.37			CC(C)C[C@H]1NC(=O)[C@H]([C@@H](C)O)NC(=O)[C@@H](CC(=O)O)NC(=O)[C@H](CO)NC(=O)[C@@H](Cc2c[nH]c3ccccc23)NC(=O)[C@H](N)CSSC[C@H](C(N)=O)NC1=O
15.5			CC(C)C[C@H]1NC(=O)[C@H](C(C)C)NC(=O)[C@@H](CC(=O)O)NC(=O)[C@H](CO)NC(=O)[C@@H](CCCN=C(N)N)NC(=O)[C@H](N)CSSC[C@H](C(N)=O)NC1=O
48			CC(C)C[C@H]1NC(=O)[C@H](CO)NC(=O)[C@@H](CC(=O)O)NC(=O)[C@H](CO)NC(=O)[C@@H](CCCN=C(N)N)NC(=O)[C@H](N)CSSC[C@H](C(N)=O)NC1=O
	6.37	6.80	CC(C)C[C@@H]1NC(=O)[C@H]([C@@H](C)O)NC(=O)[C@H](CC(=O)O)NC(=O)[C@H](CO)NC(=O)[C@H](Cc2c[nH]c3ccccc23)NC(=O)[C@@H](N)CSSC[C@@H](C(N)=O)NC1=O
	5.74	4.60	CC[C@H](C)[C@@H]1NC(=O)[C@H]([C@@H](C)O)NC(=O)[C@H](CC(=O)O)NC(=O)[C@H](CO)NC(=O)[C@H](CCCNC(=N)N)NC(=O)[C@@H](N)CSSC[C@@H](C(N)=O)NC1=O
	6.41	5.96	CC(C)C[C@@H]1NC(=O)[C@H]([C@@H](C)O)NC(=O)[C@H](CC(=O)O)NC(=O)[C@H](CO)NC(=O)[C@H](Cc2cnc[nH]2)NC(=O)[C@@H](N)CSSC[C@@H](C(N)=O)NC1=O
0.42			CC(C)C[C@@H]1NC(=O)[C@@H](CCCN=C(N)N)NC(=O)[C@H](N)CSSC[C@H](C(N)=O)NC(=O)[C@@H](CC(C)C)NC(=O)[C@H]([C@@H](C)O)NC(=O)[C@@H](CC(=O)O)NC1=O
	6.54	4.85	CC(C)C[C@@H]1NC(=O)[C@H](CO)NC(=O)[C@H](CC(=O)O)NC(=O)[C@H](CO)NC(=O)[C@H](CCCNC(=N)N)NC(=O)[C@@H](N)CSSC[C@@H](C(N)=O)NC1=O
	4.64	4.40	C[C@@H]1NC(=O)[C@H]([C@@H](C)O)NC(=O)[C@H](CC(=O)O)NC(=O)[C@H](CO)NC(=O)[C@H](CCCN=C(N)N)NC(=O)[C@@H](N)CSSC[C@@H](C(N)=O)NC1=O (HELM PEPTIDE1{C.R.S.D.T.A.C.[am]}$PEPTIDE1,PEPTIDE1,1:R3-7:R3$$$V2.0)
	< 4.00	< 4.00	CC(C)C[C@@H]1NC(=O)[C@H]([C@@H](C)O)NC(=O)[C@H](CCC(N)=O)NC(=O)[C@H](CO)NC(=O)[C@H](CCCNC(=N)N)NC(=O)[C@@H](N)CSSC[C@@H](C(N)=O)NC1=O (HELM PEPTIDE1{C.R.S.Q.T.L.C.[am]}$PEPTIDE1,PEPTIDE1,1:R3-7:R3$$$V2.0)
	6.08	4.89	CC(C)C[C@@H]1NC(=O)[C@H](C(C)C)NC(=O)[C@H](CC(=O)O)NC(=O)[C@H](CO)NC(=O)[C@H](CCCN=C(N)N)NC(=O)[C@@H](N)CSSC[C@@H](C(N)=O)NC1=O
	6.28	5.07	CC(C)C[C@@H]1NC(=O)[C@H]([C@@H](C)O)NC(=O)[C@H](CC(=O)O)NC(=O)[C@H](CO)NC(=O)[C@H](CCCNC(=N)N)NC(=O)[C@@H](NC(=O)[C@@H](N)CC(=O)O)CSSC[C@@H](C(N)=O)NC1=O (HELM PEPTIDE1{D.C.R.S.D.T.L.C.[am]}$PEPTIDE1,PEPTIDE1,2:R3-8:R3$$$V2.0)
	4.40	5.66	CC(C)C[C@@H]1NC(=O)[C@H]([C@@H](C)O)NC(=O)[C@H](CC(N)=O)NC(=O)[C@H](CO)NC(=O)[C@H](CCCNC(=N)N)NC(=O)[C@@H](N)CSSC[C@@H](C(=O)O)NC1=O
	6.96	5.42	CC(C)C[C@@H]1NC(=O)[C@H]([C@@H](C)O)NC(=O)[C@H](CC(=O)O)NC(=O)[C@H](CO)NC(=O)[C@H](CCCNC(=N)N)NC(=O)[C@@H](N)CSSC[C@@H](C(=O)NCC(N)=O)NC1=O (HELM PEPTIDE1{C.R.S.D.T.L.C.G.[am]}$PEPTIDE1,PEPTIDE1,1:R3-7:R3$$$V2.0)
	6.47	5.06	CSCC[C@H](N)C(=O)N[C@@H](CC(=O)O)C(=O)N[C@H]1CSSC[C@@H](C(=O)NCC(N)=O)NC(=O)[C@H](CC(C)C)NC(=O)[C@H]([C@@H](C)O)NC(=O)[C@H](CC(=O)O)NC(=O)[C@H](CO)NC(=O)[C@H](CCCN=C(N)N)NC1=O (HELM PEPTIDE1{M.D.C.R.S.D.T.L.C.G.[am]}$PEPTIDE1,PEPTIDE1,3:R3-9:R3$$$V2.0)
	4.70	5.92	CC[C@H](C)[C@@H]1NC(=O)[C@H](CCCN=C(N)N)NC(=O)[C@@H](N)CSSC[C@@H](C(N)=O)NC(=O)[C@H](CC(C)C)NC(=O)[C@H]([C@@H](C)O)NC(=O)[C@H](CC(=O)O)NC1=O
	5.72	6.10	CC(C)C[C@@H]1NC(=O)[C@H](CCCN=C(N)N)NC(=O)[C@@H](N)CSSC[C@@H](C(N)=O)NC(=O)[C@H](CC(C)C)NC(=O)[C@H]([C@@H](C)O)NC(=O)[C@H](CC(=O)O)NC1=O
